As a reminder, the Ki is a dissociation constant, usually derived from enzyme kinetics or from competition with a known ligand. Read a high Ki as weaker binding.

Assay [1] has as its target T1, Sodium channel protein type 4 subunit alpha (Homo sapiens, UniProt P35499). Nature of the assay: Relative affinity for inactivated and resting human SkM1 expressed in HEK293 cells. Format: cell-based.
Target sequence in this assay (P35499 whole entry, looked up): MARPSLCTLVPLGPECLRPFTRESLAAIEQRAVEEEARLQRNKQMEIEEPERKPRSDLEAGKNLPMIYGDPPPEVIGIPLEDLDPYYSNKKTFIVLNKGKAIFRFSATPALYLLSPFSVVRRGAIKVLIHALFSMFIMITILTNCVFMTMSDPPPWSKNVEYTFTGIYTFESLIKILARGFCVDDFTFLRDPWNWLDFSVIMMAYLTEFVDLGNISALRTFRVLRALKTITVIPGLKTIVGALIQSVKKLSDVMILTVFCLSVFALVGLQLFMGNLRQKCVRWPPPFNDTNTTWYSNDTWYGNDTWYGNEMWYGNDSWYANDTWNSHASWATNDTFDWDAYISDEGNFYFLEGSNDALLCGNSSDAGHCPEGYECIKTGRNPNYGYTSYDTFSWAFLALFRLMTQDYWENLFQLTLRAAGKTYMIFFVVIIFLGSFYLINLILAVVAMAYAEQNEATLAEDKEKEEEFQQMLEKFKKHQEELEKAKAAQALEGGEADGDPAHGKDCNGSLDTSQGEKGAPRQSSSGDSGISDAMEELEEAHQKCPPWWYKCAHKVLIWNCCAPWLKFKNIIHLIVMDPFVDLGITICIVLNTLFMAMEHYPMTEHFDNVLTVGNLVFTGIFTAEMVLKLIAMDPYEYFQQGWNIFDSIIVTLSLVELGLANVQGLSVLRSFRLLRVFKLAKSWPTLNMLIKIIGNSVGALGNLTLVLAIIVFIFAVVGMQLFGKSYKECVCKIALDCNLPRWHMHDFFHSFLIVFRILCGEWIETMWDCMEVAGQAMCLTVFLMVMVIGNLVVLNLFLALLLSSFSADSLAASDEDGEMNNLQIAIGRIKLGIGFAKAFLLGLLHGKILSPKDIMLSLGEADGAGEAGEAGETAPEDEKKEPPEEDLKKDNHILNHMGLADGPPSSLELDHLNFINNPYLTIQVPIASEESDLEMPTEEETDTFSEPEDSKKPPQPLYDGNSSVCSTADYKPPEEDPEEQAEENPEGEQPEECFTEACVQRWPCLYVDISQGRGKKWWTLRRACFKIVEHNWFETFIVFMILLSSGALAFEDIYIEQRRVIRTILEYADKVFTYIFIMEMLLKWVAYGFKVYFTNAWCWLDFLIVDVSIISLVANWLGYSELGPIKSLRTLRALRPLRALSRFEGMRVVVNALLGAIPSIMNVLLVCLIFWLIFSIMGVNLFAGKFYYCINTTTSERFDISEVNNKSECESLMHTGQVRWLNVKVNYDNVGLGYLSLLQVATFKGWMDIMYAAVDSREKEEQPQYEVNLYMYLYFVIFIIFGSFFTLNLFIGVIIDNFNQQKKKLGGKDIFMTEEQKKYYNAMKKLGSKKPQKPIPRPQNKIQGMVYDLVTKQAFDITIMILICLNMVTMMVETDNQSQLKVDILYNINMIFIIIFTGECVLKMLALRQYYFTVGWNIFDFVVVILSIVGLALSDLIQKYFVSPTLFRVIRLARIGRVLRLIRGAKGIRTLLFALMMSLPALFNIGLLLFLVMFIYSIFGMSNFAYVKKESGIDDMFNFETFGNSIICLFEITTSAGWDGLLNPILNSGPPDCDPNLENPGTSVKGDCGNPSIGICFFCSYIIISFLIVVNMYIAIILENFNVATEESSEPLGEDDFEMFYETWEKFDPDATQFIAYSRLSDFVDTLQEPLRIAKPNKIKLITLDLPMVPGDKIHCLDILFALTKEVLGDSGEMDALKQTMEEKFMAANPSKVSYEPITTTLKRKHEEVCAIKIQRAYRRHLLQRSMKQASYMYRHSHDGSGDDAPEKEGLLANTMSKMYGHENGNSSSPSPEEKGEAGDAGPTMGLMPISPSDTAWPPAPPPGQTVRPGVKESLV
In assay [2] the target is T1, Sodium channel protein type 4 subunit alpha. Put plainly: Affinity for resting human SkM1 sodium channel expressed in HEK293 cells. The format is cell-based. A digest of the protocol:
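Tonic block was measured by whole-cell patch clamp on hSkM1-expressing HEK-293 cells at room temperature. Cells were held at -120 mV, where all channels are resting, and depolarized to 0 mV. Peak current was compared between control and 3 μM antagonist applied by flow pipes from DMSO stock. The fractional response gave Kr = FR/(1−FR)·[antag], with slope n = 1. Mean ± SEM, n = 3–4.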
Target sequence in this assay (P35499 whole entry, looked up): as above

Assay [3] shares this target. Nature of the assay: Affinity for inactive human SkM1 sodium channel expressed in HEK293 cells. The format is cell-based. A digest of the protocol:
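Whole-cell voltage clamp at room temperature on HEK-293 cells stably expressing hSkM1, recorded 3–4 days after plating. Cells were held at -120 mV. 10–12 conditioning prepulses (3 s, 10 mV steps) were each followed by a 5 ms test pulse to 0 mV at 1/7 s. Boltzmann V1/2 and k were taken without and with drug (final 0.003–10 μM, ≤0.1% DMSO). Ki came from the modified Bean equation. Mean ± SEM, n = 3–4.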
Target sequence in this assay (P35499 whole entry): as the sequence (P35499 whole entry, looked up) above

Assay [4] shares this target. The settings on record: HEK293.
Target sequence in this assay (P35499 whole entry, looked up): as above

As for `Nc1nnc(-c2cccc(Cl)c2Cl)c(N)n1` [LAMOTRIGINE], the Ratio in assay [1] came to 85. Moreover, the Kr in assay [2] stood at 1440 µM. Also, the Ki in assay [3] came out at 17 µM.
On to `Cn1ccc(-c2ccc(Oc3ccc(F)cc3)cc2)n1`, for which the Ratio in assay [1] turned out to be 30. Moreover, the Kr in assay [2] is 21 µM. The same compound had an inhibition constant (Ki) in assay [3] of 0.69 µM.
In the same order, the values of `NC(=O)n1ccc(-c2ccc(Oc3ccc([N+](=O)[O-])cc3)cc2)n1` are 226, 7 µM and 0.031 µM.
On to `COc1ccc(-c2cc[nH]n2)cc1`, for which the Ratio in assay [1] is 9. The compound also showed a Kr in assay [2] of 710 µM. In assay [3], the Ki was 81 µM.
The corresponding values for `CN(C)C(=O)n1ccc(-c2ccc(Oc3ccc(F)cc3)cc2)n1` are 76, 26 µM and 0.34 µM.
Consider `CNC(=O)n1ccc(-c2ccc(Oc3ccc(F)cc3)cc2)n1`, for which the Ratio in assay [1] stood at 140. Besides, in assay [2], the Kr is 21 µM. This compound also came in with an inhibitory constant (Ki) in assay [3] of 0.15 µM.
Regarding `Fc1ccc(Oc2ccc(-c3cc[nH]n3)cc2)cc1`, in assay [1], the Ratio is 85. Moreover, in assay [2], the Kr was 17 µM. Further, the Ki in assay [3] amounted to 0.2 µM.
Regarding `NC(=O)n1ccc(-c2ccc(Oc3ccccc3)cc2)n1`, the Ratio in assay [1] is 143. Besides, the Kr in assay [2] came to 5 µM. Also, the affinity in assay [3] corresponds to a Ki of 0.035 µM.
The corresponding values for `c1ccc(Oc2ccc(-c3cc[nH]n3)cc2)cc1` are 67, 16 µM and 0.24 µM.
The corresponding values for `NC(=O)N/N=C/c1ccc(Oc2ccc(F)cc2)cc1` are 150, 27 µM and 0.18 µM.
For `NC(=O)n1ccc(-c2ccc(Oc3ccc(F)cc3F)cc2)n1`, the Ratio in assay [1] is 400. Also, the Kr in assay [2] turned out to be 10 µM. The same compound had a Ki in assay [3] of 0.025 µM.
The corresponding values for `c1ccc(-c2cc[nH]n2)cc1` are 18, 1110 µM and 61 µM.
In the same order, the values of `O=C1NC(=O)C(c2ccccc2)(c2ccccc2)N1` [PHENYTOIN] are 26, 620 µM and 24 µM.
With `NC(=O)N1c2ccccc2C=Cc2ccccc21` [CARBAMAZEPINE], in assay [1], the Ratio came out at 14. In assay [4], the Kr was determined as 720 µM. In addition, affinity in assay [3] was put at a Ki of 52 µM.
In the case of `NC(=O)n1ccc(-c2ccc(Oc3ccc(F)cc3)cc2)n1`, the Ratio in assay [1] was 194. The compound also returned a Kr in assay [2] of 6 µM. In assay [3], the Ki amounted to 0.031 µM.

(Values after ChEMBL document CHEMBL1149105, “3-(4-phenoxyphenyl)pyrazoles: a novel class of sodium channel blockers” (J Med Chem, 2004).)
